Screens deposited in PubChem BioAssay by several laboratories.
SENP1 inh: blocks the human SENP1 SUMO protease catalytic domain; 360,000 compounds, 0.21% hits; recombinant SENP1 catalytic domain, CyPet-SUMO1-YPet FRET cleavage; Q9P0U3; inhibition, % at 10 µM;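 active = inhibition at least 30% at 10 µM, raw YFP signal under a set limit, fluorescence ratio 0.5 to 1.5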;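 note: 0% = enzyme with DMSO and 100% = no enzyme wells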
Target sequence (Q9P0U3 419-644 limits assumed): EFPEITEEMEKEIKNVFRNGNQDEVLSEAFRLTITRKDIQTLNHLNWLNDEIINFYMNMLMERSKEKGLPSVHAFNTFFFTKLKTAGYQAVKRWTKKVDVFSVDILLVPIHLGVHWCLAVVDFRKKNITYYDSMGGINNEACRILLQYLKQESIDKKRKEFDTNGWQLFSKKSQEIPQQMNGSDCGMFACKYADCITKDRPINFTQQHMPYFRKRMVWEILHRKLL
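Compound: 10 µM single point, 0.5% DMSO; Test system: hSENP1 catalytic domain, recombinant; Timing: 50 min reaction at room temperature; Technique: FRET, CFP and YFP emission; Control set: no-enzyme wells low, DMSO-plus-enzyme wells high control.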
hiPSC survival: hiPSC single-cell survival enhancement. ATPlite luminescence; 100% = ROCK inhibitor wells, 0% = DMSO. survival enhancement, % at 20 µM. 360,000 compounds, 0.044% hits. AID 602274; in the data active = survival enhancement above about 18%;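 note: cells exposed to compounds for 16 hours before the ATP read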
GRIN3A LBD mod: modulates the human NR3A ligand-binding domain; NR3A LBD differential scanning fluorimetry, Tm shift; 0% = protein alone, 100% = glycine-bound protein; Tm shift relative to glycine control, % at 25 µM; 340,000 compounds, 2.5% hits; AID 1259313;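 active = melting temperature shift of at least 10% of the positive control shift, at one fixed dose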
H9c2 protect: protects H9c2 cardiomyocytes from peroxide injury; protection from H2O2 cell death, % at 20 µM; 360,000 compounds, 0.63% hits; H2O2 injury protection, ATPLite, 2 h;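 active = compounds giving at least 50% protection of heart cells from peroxide-induced death in the single-dose screen, raw or plate-pattern-corrected value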;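 note: 0% = DMSO wells with peroxide and 100% = DMSO wells without peroxide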
Arr AP2 block: human beta-arrestin and AP2 interaction inhibition; FITC-arrestin peptide / GST-AP2 beads, flow cytometry; AP2 beta2 appendage carries R879A mutation; inhibition, % at 10 µM; 340,000 compounds, 0.31% hits; AID 504490;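 active = inhibition above a set limit, near 3 SD of compounds lacking own fluorescence, cut at about 54% in these data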;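 note: plate controls were DMSO wells for no effect and 5 µM unlabelled arrestin peptide for full effect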
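System: GST-AP2 R879A glutathione beads | Also added: FITC-arrestin peptide, 50 nM | Times: 12 min plus 1 h, RT | Signal: Bead flow cytometry, FITC channel | Buffer or medium: PBS with 0.05% Tween 20 and 0.1% BSA | Read-out basis: Percent drop in bead-associated FITC signal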
FAS TE block: blocks the thioesterase domain of human fatty acid synthase | recombinant FAS-TE, OMFH fluorogenic substrate, fluorescence endpoint | inhibition, % at 15 µM | 360,000 compounds, 0.67% hits | AID 602261;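 active = compounds whose normalised, plate-corrected inhibition of enzyme fluorescence in the single-dose primary screen is 50% or more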;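 note: 0% = DMSO with enzyme and 100% = substrate without enzyme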
Numbers without * were called inactive; . = no result shown; ! = a repeat was not active. This is a sample that favours compounds with a hit; in the whole collection about 4% have one here.

SMILES	SENP1 inh	hiPSC survival	GRIN3A LBD mod	H9c2 protect	Arr AP2 block	FAS TE block
O=C(N/C=C/c1ccccc1)Nc1ccc(Cl)cc1	1	0	11*	-1	-6	2
O=C(COCc1ccccc1)N[C@@H]1c2ccccc2CC[C@@H]1OCc1ccccc1	2	0	17*	1	0	19
COc1ccc(OC)c(NC(=O)Nc2nc(C(N)c3ccccc3Cl)cs2)c1 (configuration not stated)	2	3	.	45	.	-9
COc1ccc(S(=O)(=O)Nc2ccc3c(c2)C(=O)N([C@H](C)CO)C[C@H](C)[C@@H](CN(C)C(=O)Nc2c(C)noc2C)O3)cc1	3	0	0	0	-2	-10
C=CCNC(=O)c1ccc([N+](=O)[O-])c(Cl)c1	2	0	-1	-1	38	0
CC(C)CN(C(=O)c1cc(=O)[nH]c2ccccc12)c1c(N)n(Cc2ccccc2)c(=O)[nH]c1=O	-7	0	11*	-3	15	-7
CCCC12CN3CC(C)(CN(C1)C31CCCCC1)C2=O	2	0	0	0	-10	-7
CC(=O)c1cccc(NC(=O)C2CC(=O)N(C3CCCC3)C2)c1 (configuration not stated)	-1	2	3	10	34	-5
CCCCC1C(=O)NN(c2ccccc2)C1=O (configuration not stated)	1	0	0	5	6	-6
Cc1ccc(C(C(=O)NC2CCCCC2)N(CC2CCCO2)C(=O)CNC(=O)c2cccs2)cc1 (configuration not stated)	3	4	-6	0	-1	-3
O=C(NC(Cc1c[nH]c2ccccc12)C(=O)N/N=C/c1ccc(Cl)cc1)c1cccs1 (configuration not stated)	0	1	20*	4	0	22
CC1(C(=O)NS(=O)(=O)c2cccs2)CCN1C(=O)Cc1ccc(Cl)cc1Cl (configuration not stated)	1	0	.	2	.	-10
CN(Cc1ccccc1)S(=O)(=O)c1ccc2[nH]cc(C(=O)NCC3CCCO3)c(=O)c2c1 (configuration not stated)	-2	0	-12	0	0	13
C/C(=N\NC(=O)c1cc2ccccc2cc1O)c1cccs1	25	0	14*	-17	7	-2
CCCCNC(=O)C1(C)CCCCN1C(=O)c1cc(-c2ccccc2)cs1 (configuration not stated)	0	3	.	-1	.	4
O=C(O)COc1ccc(/C=C/c2ccc3cccc([N+](=O)[O-])c3n2)cc1	6	-1	18*	-6	1	-7
O=c1c2ccccc2nc(COc2ccccc2)n1/N=C/c1c[nH]c2ccccc12	0	3	25*	35	0	-6
Cc1cc(S(=O)(=O)N2CCOCC2)ccc1OCC(=O)Nc1ccc(F)c(Cl)c1	2	0	44*	-4	-3	7
O=C(CCc1ccccc1)Nc1cc(NC(=O)CCc2ccccc2)cc(C(=O)O)c1	-1	0	17*	-2	15	-2
COc1ccc(NC(=O)CN(C)C(=O)c2sc3ccccc3c2Cl)cc1	1	0	1	-2	3	5
Nc1ccc(C23CC4CC(CC(O)(C4)C2)C3)cc1	-1	-3	17*	-8	14	1
Cc1cccc(C(=O)N/N=C2\CS(=O)(=O)N(C)c3ccsc32)c1	-10	0	-4	64*	15	-6
Cc1ccc(C)c(N2CCN(C(C(=O)NC3CCCC3)c3ccco3)CC2)c1 (configuration not stated)	0	.	.	.	.	.
CCCCc1c(C)c2ccc(OCC(C)=O)cc2oc1=O	-4	5	-7	-15	-6	-47
O=C(C(O)c1ccc(Br)cc1)N1CCC(Nc2ccc3[nH]ncc3c2)CC1 (configuration not stated)	-27	111*	.	3	.	-24
SMILES	SENP1 inh	hiPSC survival	GRIN3A LBD mod	H9c2 protect	Arr AP2 block	FAS TE block
O=c1c(Cc2c(F)cccc2Cl)c(O)ccn1Cc1ccc(F)cc1	3	0	-1	-1	12	-2
O=C(Cc1n[nH]c(=O)c2ccccc12)NCc1ccccn1	1	0	1	54*	0	-18
CCOC(=O)Cc1csc(NC(=O)c2sc3nc4cc(C)ccc4cc3c2N)n1	4	-1	28*	1	24	-30
N#Cc1c(SCC(=O)Nc2nc3ccc(Br)cc3s2)sc2c(O)cc(=O)[nH]c12	-82	-1	18*	-1	-11	8
O=C(COC(=O)Cc1n[nH]c(=O)c2ccccc12)NNC(=O)c1ccccc1	2	-1	-1	50	25	-3
CCOc1ccc(NS(=O)(=O)c2cccs2)cc1S(=O)(=O)N1CCCC1	7	-2	.	3	.	-8
Cc1ccc(S(=O)(=O)N2[C@@H](CO)CO[C@H]2CC(=O)OCc2ccccc2)cc1	-1	.	.	.	.	.
O=C(COc1ccc2ccc(=O)oc2c1)N1CCN(c2ccccc2)CC1	-23	1	1	5	-12	49
COc1cc(OC)c2cc(C(=O)N/N=C/c3ccccc3O)[nH]c2c1	-18	0	37*	57*	-14	5
CC1=C(c2ccccc2)C(O)(c2ccccc2)C(C)C1=O (configuration not stated)	2	2	-4	-4	38	1
Cc1ccc(C)c2c1[nH]c1ccc([N+](=O)[O-])cc12	-6	1	35*	-10	-5	20
CCC1CCc2c(sc(NC(=O)C3c4ccccc4Oc4ccccc43)c2C(N)=O)C1 (configuration not stated)	-7	-1	17*	-9	-4	24
CC(C)NC(=O)c1cccc2c(-c3ccc(F)c(F)c3)coc12	-1	2	.	-3	.	14
Cc1ccc(S(=O)(=O)NC(=O)C2(C)CCN2C(=O)C2(c3ccc(Cl)cc3)CCC2)nc1 (configuration not stated)	2	5	.	6	.	-4
N#C/C(=C/c1ccc(N2CCCCC2)o1)C(=O)Nc1ccc(Cl)cc1	-24	-2	12*	-16	7	-89
Cc1ccc(C(=O)N2CCOCC2)cc1S(=O)(=O)N1CCOCC1	-2	0	12*	0	2	-4
CCC/C=C/c1ccc(CN2C(C(C)C)C(=O)N(Cc3cn(Cc4ccco4)nn3)CCS2(=O)=O)cc1 (configuration not stated)	-2	-1	.	-3	.	15
COc1ccc(CNc2ncc(-c3ccccc3)n2C)cc1	2	0	-3	34	35	-5
